# Reference: ChEMBL document CHEMBL1149257, “Tetrasubstituted imidazole inhibitors of cytokine release: probing substituents in the N-1 position” (J Med Chem, 2004)
# Legend:
# Blood [1] = assay: Inhibition of LPS-induced IL1 beta production in human whole blood; format: functional, tissue-based
# Procedure, shortened: (§1)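 Fresh blood from healthy human donors, preincubated 15 min at 37 °C, 5% CO2, with serially diluted compound in Cremophor EL/ethanol (1:1); 1% Cremophor EL/ethanol as control. Stimulated with LPS 1 μg/mL for 4 h at 37 °C, stopped on ice and centrifuged. TNFα and IL-1β in the supernatant measured by ELISA. IC50 from percent reduction versus control; mean of two independent experiments unless stated.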
# Blood [2] = assay: Inhibition of LPS-induced TNFalpha production in human whole blood; format: functional, tissue-based; procedure, shortened: as §1
# [3] = biological target: Mitogen-activated protein kinase 14 (Homo sapiens, UniProt Q16539); assay: Inhibition of mitogen-activated protein kinase p38 alpha
# CYP2D6 = CYP2D6 (Homo sapiens, UniProt P10635); assay: Inhibition of human liver CYP2D6 at 10 uM; format: ADME
# Procedure, shortened: (§2)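 Each isoform tested with the compound at a single concentration of 10 μM in phosphate buffer (pH 7.4) containing 0.1% DMSO; read out as percent inhibition of enzyme activity. Other conditions follow a previously reported protocol.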
# CYP1A2 = biological target: T1, CYP1A2 (Homo sapiens, UniProt P05177); assay: Inhibition of human liver CYP1A2 at 10 uM; format: ADME; procedure, shortened: as §2
# T1 sequence (P05177 whole entry): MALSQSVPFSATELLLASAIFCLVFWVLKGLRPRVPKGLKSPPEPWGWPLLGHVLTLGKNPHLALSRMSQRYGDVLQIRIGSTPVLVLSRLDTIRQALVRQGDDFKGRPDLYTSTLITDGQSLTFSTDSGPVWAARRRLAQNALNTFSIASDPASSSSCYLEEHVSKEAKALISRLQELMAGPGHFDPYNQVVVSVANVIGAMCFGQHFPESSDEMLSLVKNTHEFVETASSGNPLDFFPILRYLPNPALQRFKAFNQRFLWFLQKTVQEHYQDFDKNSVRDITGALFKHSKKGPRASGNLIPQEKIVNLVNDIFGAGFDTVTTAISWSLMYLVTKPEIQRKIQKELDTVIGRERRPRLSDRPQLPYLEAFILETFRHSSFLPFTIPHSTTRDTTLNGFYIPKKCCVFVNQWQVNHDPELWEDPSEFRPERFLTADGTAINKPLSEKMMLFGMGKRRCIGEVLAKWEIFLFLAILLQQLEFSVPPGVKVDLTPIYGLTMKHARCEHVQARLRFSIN
# CYP2C9 = CYP2C9 (Homo sapiens, UniProt P11712); assay: Inhibition of human liver CYP2C9 at 10 uM; format: ADME; procedure, shortened: as §2
# CYP3A4 = CYP3A4 (Homo sapiens, UniProt P08684); assay: Inhibition of human liver CYP3A4 at 10 uM; format: ADME; procedure, shortened: as §2
# CYP2C19 = CYP2C19 (Homo sapiens, UniProt P33261); assay: Inhibition of human liver CYP2C19 at 10 uM; format: ADME; procedure, shortened: as §2
# CYP2C19, sequence (P33261 whole entry): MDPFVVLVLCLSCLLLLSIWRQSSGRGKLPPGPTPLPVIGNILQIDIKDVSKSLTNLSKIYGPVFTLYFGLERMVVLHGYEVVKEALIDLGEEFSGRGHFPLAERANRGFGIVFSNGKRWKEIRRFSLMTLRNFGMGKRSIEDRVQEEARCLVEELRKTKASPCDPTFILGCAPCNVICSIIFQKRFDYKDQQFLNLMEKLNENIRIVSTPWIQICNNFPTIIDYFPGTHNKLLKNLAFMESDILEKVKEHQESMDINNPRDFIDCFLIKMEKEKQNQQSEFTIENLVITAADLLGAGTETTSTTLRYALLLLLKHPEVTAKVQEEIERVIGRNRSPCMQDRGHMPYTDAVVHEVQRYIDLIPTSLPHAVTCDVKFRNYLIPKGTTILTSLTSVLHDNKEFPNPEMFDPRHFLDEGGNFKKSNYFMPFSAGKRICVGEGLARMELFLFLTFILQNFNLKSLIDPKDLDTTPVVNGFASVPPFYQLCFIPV
# Mitogen-activated protein kinase 14, sequence (Q16539 whole entry): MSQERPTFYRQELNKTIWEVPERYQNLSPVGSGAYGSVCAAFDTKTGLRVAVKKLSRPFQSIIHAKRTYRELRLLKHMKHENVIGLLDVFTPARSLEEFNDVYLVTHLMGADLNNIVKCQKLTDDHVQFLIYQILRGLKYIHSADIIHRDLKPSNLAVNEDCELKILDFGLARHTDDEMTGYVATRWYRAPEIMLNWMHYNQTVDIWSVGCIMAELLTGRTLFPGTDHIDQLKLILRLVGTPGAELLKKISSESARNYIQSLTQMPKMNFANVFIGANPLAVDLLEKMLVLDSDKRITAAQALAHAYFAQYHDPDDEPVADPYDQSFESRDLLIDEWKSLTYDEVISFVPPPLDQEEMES
# CYP2C9, sequence (P11712 whole entry): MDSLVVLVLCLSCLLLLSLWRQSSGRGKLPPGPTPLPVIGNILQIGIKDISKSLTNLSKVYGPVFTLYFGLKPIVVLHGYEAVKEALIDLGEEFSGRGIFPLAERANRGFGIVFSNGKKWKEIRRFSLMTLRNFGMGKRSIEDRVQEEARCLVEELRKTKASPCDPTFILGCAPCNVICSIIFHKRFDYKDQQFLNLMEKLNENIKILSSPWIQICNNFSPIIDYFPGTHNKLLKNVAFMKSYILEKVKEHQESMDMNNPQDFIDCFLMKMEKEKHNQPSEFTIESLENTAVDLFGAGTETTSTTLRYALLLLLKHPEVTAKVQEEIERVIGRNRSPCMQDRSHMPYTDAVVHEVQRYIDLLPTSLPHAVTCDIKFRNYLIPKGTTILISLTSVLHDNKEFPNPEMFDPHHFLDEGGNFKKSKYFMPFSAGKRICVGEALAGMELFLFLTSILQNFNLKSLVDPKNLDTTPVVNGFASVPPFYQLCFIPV
# CYP2D6, sequence (P10635 whole entry, canonical isoform): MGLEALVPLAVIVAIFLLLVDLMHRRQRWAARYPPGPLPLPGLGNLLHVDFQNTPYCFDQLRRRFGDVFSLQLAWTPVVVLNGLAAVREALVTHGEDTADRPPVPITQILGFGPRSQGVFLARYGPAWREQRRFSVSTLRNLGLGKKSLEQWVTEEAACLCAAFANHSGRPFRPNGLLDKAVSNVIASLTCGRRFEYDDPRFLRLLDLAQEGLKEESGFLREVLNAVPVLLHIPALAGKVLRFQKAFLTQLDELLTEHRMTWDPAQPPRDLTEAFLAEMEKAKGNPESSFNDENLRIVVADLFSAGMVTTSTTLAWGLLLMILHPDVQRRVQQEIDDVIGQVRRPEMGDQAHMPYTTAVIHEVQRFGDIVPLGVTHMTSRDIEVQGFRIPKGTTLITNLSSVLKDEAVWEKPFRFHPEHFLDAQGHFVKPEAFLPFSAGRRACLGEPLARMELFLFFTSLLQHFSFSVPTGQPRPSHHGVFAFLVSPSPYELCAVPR
# CYP3A4, sequence (P08684 whole entry): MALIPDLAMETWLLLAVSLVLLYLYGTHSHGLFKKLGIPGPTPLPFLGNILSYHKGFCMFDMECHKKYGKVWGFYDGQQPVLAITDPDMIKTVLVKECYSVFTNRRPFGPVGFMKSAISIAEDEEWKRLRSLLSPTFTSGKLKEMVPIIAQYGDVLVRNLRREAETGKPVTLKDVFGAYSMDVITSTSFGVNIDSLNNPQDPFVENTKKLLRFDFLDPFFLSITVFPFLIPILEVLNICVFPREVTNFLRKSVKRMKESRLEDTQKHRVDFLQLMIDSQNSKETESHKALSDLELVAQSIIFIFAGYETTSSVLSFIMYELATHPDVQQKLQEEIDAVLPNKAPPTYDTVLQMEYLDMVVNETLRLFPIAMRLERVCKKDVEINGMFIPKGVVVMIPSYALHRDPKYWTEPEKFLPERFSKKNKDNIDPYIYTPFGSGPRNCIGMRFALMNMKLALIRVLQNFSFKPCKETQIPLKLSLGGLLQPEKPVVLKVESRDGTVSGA
Structure (SMILES),IC50 [3] [µM],also measured
C#CCOCCn1c(SC)nc(-c2ccc(F)cc2)c1-c1ccnc(NC(C)=O)c1,0.666,IC50 (Blood [1]): 13.9 µM; IC50 (Blood [2]): 40 µM
CSc1nc(-c2ccc(F)cc2)c(-c2ccnc(NC(C)=O)c2)n1CCN1CCCCC1,1.34,inhibition at 10 µM (CYP2D6): 77.5%; inhibition at 10 µM (CYP1A2): 12%; inhibition at 10 µM (CYP2C9): 5%; inhibition at 10 µM (CYP3A4): 97%; IC50 (Blood [1]): > 10 µM; inhibition at 10 µM (CYP2C19): 41%; IC50 (Blood [2]): > 10 µM
COCCCn1c(SCCC(=O)N2CCOCC2)nc(-c2ccc(F)cc2)c1-c1ccnc(NC(C)=O)c1,> 10,
CSc1nc(-c2ccc(F)cc2)c(-c2ccnc(NC(C)=O)c2)n1CCNC(C)=O,7.29,
C=CCOCCn1c(SCc2ccc([S+](C)[O-])cc2)nc(-c2ccc(F)cc2)c1-c1ccnc(NC(C)=O)c1 (stereo not given),> 10,
COCCCn1c(SC)nc(-c2ccc(F)cc2)c1-c1ccnc(NC(C)=O)c1,0.205,IC50 (Blood [1]): 18.2 µM; IC50 (Blood [2]): 17.8 µM
C=CCOCCn1c(SC)nc(-c2ccc(F)cc2)c1-c1ccnc(NC(C)=O)c1,1.85,IC50 (Blood [1]): 48.5 µM; IC50 (Blood [2]): > 100 µM
CCOC(=O)N1CCC(n2c(SC)nc(-c3ccc(F)cc3)c2-c2ccnc(NC(C)=O)c2)CC1,> 10,
CC(=O)NCCn1c(SCc2ccc([S+](C)[O-])cc2)nc(-c2ccc(F)cc2)c1-c1ccnc(NC(C)=O)c1 (stereo not given),> 10,
CC(=O)Nc1cc(-c2c(-c3ccc(F)cc3)nc(SCCC(=O)N3CCOCC3)n2CCO)ccn1,2.51,
CSc1nc(-c2ccc(F)cc2)c(-c2ccnc(NC(C)=O)c2)n1CCO,0.398,IC50 (Blood [1]): 33.2 µM; IC50 (Blood [2]): 35.8 µM
CC(=O)Nc1cc(-c2c(-c3ccc(F)cc3)nc(SCCC(=O)N3CCOCC3)n2CCCO)ccn1,9.5,
CC(=O)Nc1cc(-c2c(-c3ccc(F)cc3)nc(SCc3ccc([S+](C)[O-])cc3)n2CC(C)O)ccn1 (stereo not given),> 10,
CSc1nc(-c2ccc(F)cc2)c(-c2ccnc(NC(C)=O)c2)n1CCCO,0.813,IC50 (Blood [1]): 13.8 µM; IC50 (Blood [2]): 20.5 µM
COC(Cn1c(SC)nc(-c2ccc(F)cc2)c1-c1ccnc(NC(C)=O)c1)OC,4.1,
COCCn1c(SCc2ccc([S+](C)[O-])cc2)nc(-c2ccc(F)cc2)c1-c1ccnc(NC(C)=O)c1 (stereo not given),0.15,
CSCCn1c(SC)nc(-c2ccc(F)cc2)c1-c1ccnc(NC(C)=O)c1,0.431,IC50 (Blood [1]): 36.4 µM; IC50 (Blood [2]): 44.2 µM
CSc1nc(-c2ccc(F)cc2)c(-c2ccnc(NC(C)=O)c2)n1CCN1CCOCC1,2.03,IC50 (Blood [1]): > 10 µM; IC50 (Blood [2]): > 10 µM
CC(=O)Nc1cc(-c2c(-c3ccc(F)cc3)nc(SCc3ccc([S+](C)[O-])cc3)n2CCOCCO)ccn1 (stereo not given),> 10,
CC(=O)Nc1cc(-c2c(-c3ccc(F)cc3)nc(SCCCC(=O)N3CCOCC3)n2CCO)ccn1,2,
COCCn1c(SC)nc(-c2ccc(F)cc2)c1-c1ccnc(NC(C)=O)c1,0.218,inhibition at 10 µM (CYP2D6): 3.5%; inhibition at 10 µM (CYP1A2): 0%; inhibition at 10 µM (CYP2C9): 23.5%; inhibition at 10 µM (CYP3A4): 62%; IC50 (Blood [1]): 30.5 µM; inhibition at 10 µM (CYP2C19): 70.5%; IC50 (Blood [2]): 32.8 µM
CSc1nc(-c2ccc(F)cc2)c(-c2ccnc(NC(C)=O)c2)n1CCOCCO,8.48,inhibition at 10 µM (CYP2D6): 0%; inhibition at 10 µM (CYP1A2): 0%; inhibition at 10 µM (CYP2C9): 18.5%; inhibition at 10 µM (CYP3A4): 38%; IC50 (Blood [1]): > 100 µM; inhibition at 10 µM (CYP2C19): 19%; IC50 (Blood [2]): > 100 µM
CC(=O)Nc1cc(-c2c(-c3ccc(F)cc3)nc(SCc3ccc([S+](C)[O-])cc3)n2CCCN2CCOCC2)ccn1 (stereo not given),> 10,

# Second part, led by results:
IC50 [3] [µM],Structure (SMILES),also measured
0.46,COCCn1c(SCCC(=O)N2CCOCC2)nc(-c2ccc(F)cc2)c1-c1ccnc(NC(C)=O)c1,
2.38,CSCCn1c(SCc2ccc([S+](C)[O-])cc2)nc(-c2ccc(F)cc2)c1-c1ccnc(NC(C)=O)c1 (stereo not given),
1.31,COCCCn1c(SCc2ccc([S+](C)[O-])cc2)nc(-c2ccc(F)cc2)c1-c1ccnc(NC(C)=O)c1 (stereo not given),
4.97,C#CCOCCn1c(SCc2ccc([S+](C)[O-])cc2)nc(-c2ccc(F)cc2)c1-c1ccnc(NC(C)=O)c1 (stereo not given),
8.69,CSc1nc(-c2ccc(F)cc2)c(-c2ccnc(NC(C)=O)c2)n1CC(C)O (stereo not given),
4.43,CC(=O)Nc1cc(-c2c(-c3ccc(F)cc3)nc(SCc3ccc([S+](C)[O-])cc3)n2CCN2CCCCC2)ccn1 (stereo not given),
3.73,CSc1nc(-c2ccc(F)cc2)c(-c2ccnc(NC(C)=O)c2)n1CC1COC(C)(C)O1 (stereo not given),
2.41,CSc1nc(-c2ccc(F)cc2)c(-c2ccnc(NC(C)=O)c2)n1CCN(C)C,
2.24,CC(=O)Nc1cc(-c2c(-c3ccc(F)cc3)nc(SCc3ccc([S+](C)[O-])cc3)n2CCO)ccn1 (stereo not given),
6.28,CSc1nc(-c2ccc(F)cc2)c(-c2ccnc(NC(C)=O)c2)n1CCCN1CCOCC1,
5.85,CC(=O)Nc1cc(-c2c(-c3ccc(F)cc3)nc(SCc3ccc([S+](C)[O-])cc3)n2C)ccn1 (stereo not given),
> 10,CC(=O)Nc1cc(-c2c(-c3ccc(F)cc3)nc(SCc3ccc([S+](C)[O-])cc3)n2C2CC(C)(C)NC(C)(C)C2)ccn1 (stereo not given),
